BindingDB's records for doi:10.1021/jm0500119 (Cnrs-University of Lille 2 Umr 8525, 2005)

Target: Peptidyl-prolyl cis-trans isomerase NIMA-interacting 1 (Homo sapiens, UniProt Q13526)
Test: Dissociation constant for human peptidyl-prolyl cis-trans isomerase NIMA-interacting 1
Procedure, shortened: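 15N-labeled Pin1 WW domain (His6-tagged, expressed in E. coli BL21(DE3)) in 25 mM deuterated Tris-HCl pH 6.8, 50 mM NaCl, 5 mM DTT, 2.5 mM EDTA, 10% D2O; 600 MHz 1H-15N HSQC at 293 K. 50 μM protein titrated with ligand 0.025–1 mM final; chemical shift perturbations fitted to a single-site equation for KD.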

Sequence of Peptidyl-prolyl cis-trans isomerase NIMA-interacting 1 (Q13526 whole entry): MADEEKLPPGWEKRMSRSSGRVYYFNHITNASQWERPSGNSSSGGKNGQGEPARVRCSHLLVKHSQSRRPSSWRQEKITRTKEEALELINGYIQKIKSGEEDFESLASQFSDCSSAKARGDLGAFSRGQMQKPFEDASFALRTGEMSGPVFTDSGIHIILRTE

- Kd: > 2 mM
SMILES: NC(=O)[C@@H]1CCCN1C(=O)CCNc1c(O)c(=O)c1=O [1-[(S)-3-(2-Hydroxy-3,4-dioxo-cyclobut-1-enylamino)-propionyl]-pyrrolidine-2-carboxylic acid amide]
